High-throughput results from PubChem BioAssay.
PGC1a Ac signal – raises PGC1a acetylation signal in U2OS cells. activation, % at 15.6 µM. AID 651723. U2OS PGC1a acetylation AlphaScreen, overnight. 0.21% of 350,000 active;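 active = every replicate reaching activation of at least 50%, whatever the mean replicate activation; inconclusive = replicates that disagree or another doubt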;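 note: hits raise the AlphaScreen acetylation signal above neutral controls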
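System: Flag-PGC1a/GCN5 U2OS cells | Quantity: 7000 cells/well | Times: Overnight compound treatment, 37 °C | Measured by: AlphaScreen proximity luminescence, anti-acetyl-lysine antibody | Dosing: One concentration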
Hep G6PC suppr – hepatocyte G6PC expression change via PGC-1a acetylation activation. AID 743463. primary mouse hepatocytes, G6PC mRNA qPCR, forskolin. shares compounds with PGC1a Ac signal. 240 tested, under 10 active. G6PC suppression (normalized activity, % of positive control; higher = more suppression), % at 26 µM;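 active = dose curves showing G6PC suppression whose half-maximal dose is at most twice the top valid dose; inconclusive = flat curves with moderate negative activity, or unreliable fits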;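 note: G6PC expression relative to GAPDH housekeeping gene as delta delta Ct; 0% = median of neutral control wells and 100% = median of positive control wells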
Hep PCK1 suppr – hepatocyte PCK1 expression change via PGC-1a acetylation activation; shares compounds with PGC1a Ac signal; primary mouse hepatocytes, PCK1 mRNA qPCR, forskolin-stimulated; PCK1 expression decrease, unspecified at 26 µM; 230 tested, under 10 active;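 active = compounds lowering PCK1 expression whose fitted half-maximal concentration is at most twice the top tested dose; inconclusive = flat fit with moderate opposite-direction effect, or poor fit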;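 note: values are delta delta Ct of PCK1 relative to GAPDH; higher delta delta Ct means lower PCK1 expression so positive values indicate hits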
PGC1a hep suppr – hepatocyte PGC-1a expression change via PGC-1a acetylation activation; 240 tested, under 10 active; AID 743467; primary mouse hepatocytes, PGC-1a mRNA qPCR, forskolin; top dose 26 µM; shares compounds with PGC1a Ac signal; max activity (PGC-1a expression decrease), %;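 active = compound lowering PGC-1a expression with fitted half-maximal concentration at most twice its top tested dose; inconclusive = flat curve with moderate opposite-direction effect, or poor fit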;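 note: 0% = neutral control wells median and 100% = positive control wells median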
* = called active by the depositor; i = inactive; ? = inconclusive; [ ] = another dose, or the depositor's remark. These entries were drawn from the full list.

SMILES	PGC1a Ac signal	others
CCCOc1ccccc1C1C(C(=O)OC)=CN(C(C)C)C=C1C(=O)OC	-92
Fc1ccc(-c2nn3c(C4COc5ccccc5O4)nnc3s2)cc1 (stereo not given)	55*	Hep G6PC suppr=39;Hep PCK1 suppr=-36;PGC1a hep suppr=79
O=C(CCc1nc2ccccc2c(=O)[nH]1)Nc1ccc(N2CCCCC2)cc1	100*	Hep G6PC suppr=42;PGC1a hep suppr=87
C[C@H](CO)N1C[C@H](C)[C@@H](CN(C)C(=O)C2CCCCC2)Oc2cc(C#Cc3ccncc3)ccc2S1(=O)=O	-4
N#Cc1ccc(C(=O)CSc2nnc(-c3ccc(C(F)(F)F)cn3)s2)cc1	-47
CN(C)Cc1csc(NC(=O)Nc2ccccc2-c2ccccc2)n1	52*
Cc1nnc(NC(=O)CSc2ncc(-c3ccccc3)[nH]2)s1	-88
O=C(Cc1ccccc1)Nc1nc(-c2ccc(F)c(F)c2)cs1	62*	Hep G6PC suppr=70;Hep PCK1 suppr=59;PGC1a hep suppr=83
CCNC(=O)C1(C)CCCN1Cc1ccccc1Cl (stereo not given)	-49	Hep PCK1 suppr=22;PGC1a hep suppr=24
CN(CC(=O)Nc1ccc(F)c(F)c1)S(=O)(=O)c1cccc2nsnc12	63*
CCCCCC(=O)N1C[C@H](n2cc(-c3ccc(F)cc3)nn2)[C@@H](O)C[C@@H]1c1ccc(C)cc1	-67
COc1cc(C)c(CN2CCN(S(=O)(=O)c3ccc(Cl)s3)CC2)cc1OC	79*	Hep G6PC suppr=66;Hep PCK1 suppr=91;PGC1a hep suppr=?
CCN(CC(=O)NCc1ccc(Cl)cc1)C(=O)CSCC(=O)Nc1ccc(C)cc1	?	Hep G6PC suppr=-12;Hep PCK1 suppr=34;PGC1a hep suppr=60
COc1cccc(CN2CCC(CO)(CC3CCCCO3)CC2)c1 (stereo not given)	-100
C[C@@H]1CN([C@@H](C)CO)C(=O)c2ccccc2-c2ccccc2CO[C@@H]1CN(C)C(=O)Nc1cccc(Cl)c1Cl	-41
Cc1cc(C)nc(NC(=S)Nc2ccccc2)n1	-60
Cc1ccc(S(=O)(=O)N[C@@H]2CC[C@@H](CCNC(=O)c3ccccc3F)O[C@H]2CO)cc1	-49
Cc1ccc(-c2cnc3c(c2)C(=O)N([C@H](C)CO)C[C@H](C)[C@@H](CN(C)C)O3)cc1	-50
CCOc1ccc(N(C)S(=O)(=O)c2cc(-c3cc(C)no3)ccc2C(C)C)cc1	65*	PGC1a hep suppr=?
CCOc1ccc(Nc2oc(-c3ccc(Cl)cc3)nc2C#N)cc1	62*	Hep G6PC suppr=-53[8 µM];Hep PCK1 suppr=54;PGC1a hep suppr=20
CCOCCCNC(=O)C1CCN(C(=O)Nc2ccc(C)cc2)CC1	-45
C[C@@H]1CN([C@H](C)CO)C(=O)c2c(c3ccccc3n2C)-c2ccccc2CO[C@@H]1CN(C)C(=O)c1ccc(F)cc1	78*	Hep G6PC suppr=61[23.5 µM];Hep PCK1 suppr=95[23.5 µM];PGC1a hep suppr=109
O=C(CN1CCC(N2CCCCC2)CC1)N1CCCc2ccccc21	82*
C[C@H](CO)N1C[C@H](C)[C@@H](CN(C)Cc2cncnc2)Oc2cc(C#CC3CC3)ccc2S1(=O)=O	-50
CCS(=O)(=O)N[C@H]1C=C[C@H](CC(=O)N2CCCCC2)O[C@H]1CO	-43
SMILES	PGC1a Ac signal	others
FC(F)(F)c1ccc(Cl)c(-n2c(-c3cc(-c4ccco4)[nH]n3)n[nH]c2=S)c1	-43
C[C@@H]1CN([C@@H](C)CO)C(=O)c2cc(NS(=O)(=O)c3ccc(F)cc3)ccc2O[C@@H]1CN(C)S(=O)(=O)c1ccc(Cl)cc1	-43
C[C@@H]1CN([C@H](C)CO)C(=O)c2c(c3ccccc3n2C)-c2ccccc2CO[C@@H]1CN(C)C(=O)Nc1cccc(C(F)(F)F)c1	68*	Hep G6PC suppr=112;Hep PCK1 suppr=196;PGC1a hep suppr=157
O=C(O)Cn1cc(C(=O)C(F)(F)F)c2ccccc21	-45
Cc1noc(C)c1S(=O)(=O)Nc1ccc2c(c1)C(=O)N([C@@H](C)CO)C[C@@H](C)[C@@H](CN(C)Cc1ccc3c(c1)OCO3)OCCCC[C@@H](C)O2	-41	Hep G6PC suppr=444;Hep PCK1 suppr=230;PGC1a hep suppr=?
O=C(OCc1nc2ccsc2c(=O)[nH]1)c1cccc(S(=O)(=O)N2CCOCC2)c1	-42
Cc1nnc(NCc2ccccc2)c2ccccc12	?	Hep PCK1 suppr=11;PGC1a hep suppr=84
Cc1cc(C)c2nc(N(CCCN(C)C)C(=O)c3ccc(S(=O)(=O)N4CCCCCC4)cc3)sc2c1	64*	Hep G6PC suppr=i;Hep PCK1 suppr=183;PGC1a hep suppr=41
CN(C)S(=O)(=O)c1cc(NC(=O)CN2CCc3ccccc32)ccc1Cl	-75
CCOC(=O)C(CC)(CC)C(=O)/C=C/c1ccc(Br)cc1	-57
CCO[C@H]1OC(C(=O)Nc2ccccc2)=C[C@@H](c2csc3ccccc23)[C@@H]1CCCO	-54
C[C@H](CO)N1C[C@H](C)[C@@H](CN(C)C(=O)Nc2ccc(F)cc2)Oc2ncc(C#CC3CC3)cc2C1=O	-47
Cc1cccc(N2CCN(CC3CCCCC3)CC2)c1C	-47
CC(C)(C)C1CCC(CN2C(Nc3ccccc3)=NC[C@@H]2Cc2ccccc2)CC1 (stereo not given in full)	-88
Cc1noc(C)c1NC(=O)N(C)C[C@H]1Oc2c(NC(=O)c3nc4ccccc4s3)cccc2C(=O)N([C@H](C)CO)C[C@H]1C	-54
CCOC(=O)C1CCN(C(=O)CSc2ccc(Br)cc2)CC1	-40
Cn1ncc(Cl)c1C(=O)Nc1sc2c(c1C(N)=O)CCC2	59*	Hep G6PC suppr=16;Hep PCK1 suppr=-10;PGC1a hep suppr=39
Cc1nn(CC(=O)Nc2ccc(C(C)C)cc2)c(C)c1[N+](=O)[O-]	-43
COCCNC(=O)C(c1ccc(F)cc1)N(Cc1ccco1)C(=O)CCC(=O)Nc1nccs1 (stereo not given)	-41
Cc1noc(C)c1NC(=O)Nc1cccc2c1O[C@H](CN(C)Cc1ccc(Oc3ccccc3)cc1)[C@H](C)CN([C@@H](C)CO)C2=O	-100
CN(C)c1ccc(C=C2SC(=S)NC2=O)cc1	-51
COc1cc(CNCCN2CCOCC2)ccc1OCc1ccc(Cl)cc1Cl	-101
Nc1c(C(=O)Nc2ccccc2)c2nc3ccccc3nc2n1CCCN1CCOCC1	57*	Hep G6PC suppr=197;Hep PCK1 suppr=106;PGC1a hep suppr=-12
O=C(C[C@H]1C=C[C@H](NC(=O)Nc2ccc(C(F)(F)F)cc2)[C@@H](CO)O1)NCc1ccccn1	-43
COc1ccc(C2NC(=S)NC3=C2CCCC3=C2SCCS2)cc1 (stereo not given)	-45
SMILES	PGC1a Ac signal	others
CS(=O)c1nc(-c2ccc(Br)cc2)cc(-c2ccccc2)c1C#N (stereo not given)	-91
CCN(CC)CC(=O)N1c2ccccc2CCc2ccc(NC(=O)c3cc(OC)c(OC)c(OC)c3)cc21	-41	Hep G6PC suppr=i;Hep PCK1 suppr=?;PGC1a hep suppr=131
O=C(NCc1cccnc1)C1CC(=O)N(C2CCCCC2)C1 (stereo not given)	-44
O=C(C[C@H]1CC[C@@H](NC(=O)c2ccccc2)[C@H](CO)O1)Nc1ccc(-c2ccccc2)cc1	-44
Cc1ccc(S(=O)(=O)NC(CC(C)C)C(=O)N2CCCCCCC2)cc1 (stereo not given)	64*	Hep G6PC suppr=7;Hep PCK1 suppr=77;PGC1a hep suppr=77
O=C(Nc1ccc(F)cc1)c1sc2cc(C(F)(F)F)cnc2c1-c1cccs1	-114
CCN(CC)c1ccc(N)cc1S(=O)(=O)Nc1ccccc1OC	57*	Hep G6PC suppr=-10;Hep PCK1 suppr=79;PGC1a hep suppr=25
CCOC(=O)C1=C(C)N=c2s/c(=C\c3cccc(OCC(=O)O)c3)c(=O)n2C1c1ccccc1OC (stereo not given)	-55
O=C(CN1C(=O)C2CC=CCC2C1=O)Nc1nccs1 (stereo not given)	-50
